T cruzi repl – inhibitors of intracellular T. cruzi growth, primary screen, luminescence, NIH3T3 host cells; hit rate 1.4% among 300,000; inhibition, % (no concentration beside the values); T. cruzi beta-gal in NIH3T3, 90 h;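 active = mean inhibition across valid replicates above about 55%, limit read from the data; inconclusive = mean below that limit but half or more replicates reach it; inactive = mean below it, under half of replicates reach it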;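 note: signal also drops with host cell toxicity which is not excluded here; 0% = plate median of DMSO wells and 100% = zero luminescence signal; higher percent means less beta-gal luminescence so fewer parasites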
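System: mouse NIH/3T3 fibroblasts infected with β-gal-expressing T. cruzi Tulahuen C4 / Input: NIH/3T3 cells, 5,000 per well / Buffer or medium: Low-serum DMEM with 2% FBS / Probe or stimulus: 5000 reporter trypomastigotes per well / Schedule: ≥90 h infection period, 3 h prior cell attachment / Measured by: GalScreen luminescence, 60 min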
aSyn UTR inh – MLPCN primary screen, SNCA 5' untranslated region. alpha-synuclein 5'UTR reporter, inhibitor activity. inhibition, % (tested at 7.5 µM). hit rate 0.82% among 300,000; in the data active = inhibition above about 60%; inconclusive = no clear call, values can overlap the other calls;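 note: H4 neuroglioblastoma cells stably carrying SNCA 5'UTR luciferase fusion; 0% = DMSO wells and 100% = positive control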
Mdm2 MdmX PPI – inhibitors of human Mdm2-MdmX association, primary screen, cell-based, luminescence, split luciferase, SaOS-2, uHTS; SaOS-2 split-luciferase Mdm2/MdmX complementation; inhibition, % at 8 µM; hit rate 3% among 330,000;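 active = inhibition of at least 50% at 8 µM in the primary screen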
SKKanGAS inh – S. pyogenes SKKanGAS growth inhibitors in kanamycin, primary screen, streptokinase expression inhibitor project, SKKanGAS strain, BacTiter-Glo luminescence; 6 h; inhibition, % at 7.5 µM; hit rate 1.3% among 300,000; AID 1662, 2009;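 active = mean replicate score, as percent of positive control median, at least 50; inconclusive = mean below 50 but one replicate at or above 50; inactive = mean and every replicate below 50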;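 note: strain carries kanamycin resistance gene driven by streptokinase promoter and grows in 40 µg/ml kanamycin; loss of luminescence reflects streptokinase promoter inhibition or plain growth inhibition; 0% = median of DMSO wells and 100% = positive control at its reference dose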
CSC inhib – cancer stem cell viability inhibitors, primary screen, luminescence | cancer stem cell-like cells viability | inhibition, % at 7.5 µM | hit rate 1.1% among 300,000 | AID 2717, 2010; in the data active = inhibition above about 75%; inconclusive = no clear call, values can overlap the other calls; tested in HMLE shEcad cells
* = called active by the depositor; ? = inconclusive; · = not tested or not shown. Most compounds without a hit are left out; they make up all but 5.4% or so of the library.

SMILES	T cruzi repl	aSyn UTR inh	Mdm2 MdmX PPI	SKKanGAS inh	CSC inhib
CCCCc1nc(SCC(=O)N2CCOCC2)c2c(=O)n(C)c(=O)n(C)c2n1	8	6	3	1	-6
CCN(CC(=O)Nc1c(F)cccc1F)C(=O)c1ccc(OCc2c(C)noc2C)cc1	·	·	16	·	·
Cc1nc(Nc2nc3ccccc3o2)nc2c1CCC2	-4	71*	25	17	1
CCCCc1sc(-c2c(C#N)c(N)nc3c2CCCCC3)cc1[N+](=O)[O-]	55*	42	19	20	41
NC(=O)c1sc2nc3c(c(-c4ccc(Cl)cc4)c2c1N)CCCC3	?	66*	36	1	-9
Cc1ccc2nc(-c3ccc(NS(C)(=O)=O)cc3)cc(-c3ccccc3)c2c1	·	·	1	26	56
Cc1nc2c3cc(Cl)ccc3n(CCN3CCCCC3)c2s1	18	7	43	-3	34
CCOc1ccc(CSC2=NCCN2)cc1Cl	57*	-9	-18	-4	-10
COCCCNCCOc1ccc(C(C)(C)c2ccccc2)cc1	61*	-7	31	-4	38
COc1cccc(/C=N/Nc2ncnc(N)c2[N+](=O)[O-])c1OC	-4	27	-56	3	-9
Cc1ccccc1OCC(=O)N/N=C/c1ccc([N+](=O)[O-])o1	61*	-68	27	3	-9
O=C(Cc1ccc([N+](=O)[O-])cc1)N1CCCc2ccccc21	9	17	3	2	7
O=C(Nc1ccccn1)C1CCCN1S(=O)(=O)c1ccc(Cl)cc1 (centres undefined)	-4	8	-6	-8	-10
CC(=O)C(=Cc1ccc(C(=O)O)cc1)C(C)=O	4	-10	1	-1	-11
COCCCNS(=O)(=O)c1cc2c3c(c1)C(C)C(=O)N3CCC2 (centres undefined)	-5	-11	32	4	-1
COc1cc(CN(C)CCc2ccccn2)cc(OC)c1OC	14	9	-15	9	-14
O=C(c1cnn2c(C(F)(F)F)cc(-c3ccc(F)cc3)nc12)N1CCc2ccccc2C1	34	6	35	62*	1
Cc1cc(C)n2nc(C(=O)NCc3cccc(C(F)(F)F)c3)nc2n1	76*	-3	12	-8	-1
COc1cc(C)ccc1OCCOCCOc1cc(C)c(C)cc1Br	15	-39	-17	0	5
COc1cccc(CC2(CO)CCCN(Cc3ccc(CN4CCCCC4)s3)C2)c1 (centres undefined)	71*	-9	-19	3	62
Cc1cc(/C=C2/SC(=S)N(c3ccc([N+](=O)[O-])cc3)C2=O)c(C)n1-c1cccnc1	59*	8	32	18	28
COC(=O)c1cc(C(=O)Cc2ccccc2)c[nH]1	-10	-5	6	-1	-16
O=C(CN(C(=O)c1csnn1)c1ccc2c(c1)OCCO2)NCc1ccccc1	-4	-4	13	-6	21
CS(=O)(=O)N1CCc2cc(-c3csc(NC(=O)C(c4ccccc4)c4ccccc4)n3)ccc21	61*	35	15	6	9
COc1ccc(/C=C/C(=O)c2sc(-c3ccccc3)nc2C)cc1	-6	-14	13	-14	31
SMILES	T cruzi repl	aSyn UTR inh	Mdm2 MdmX PPI	SKKanGAS inh	CSC inhib
O=c1c2cn[nH]c2nc(SCc2c(F)cccc2F)n1-c1ccc(Cl)cc1	41	36	21	59*	52
CC1=NN(c2nc(-c3ccc(Cl)cc3)cs2)C(=O)C1	-11	-33	1	39	123*
Cc1ccc2sc(N(CCCN(C)C)C(=O)c3ccc(S(=O)(=O)N4CCOCC4)cc3)nc2c1C	66*	-12	30	0	-4
Cc1ccsc1/C=N/Nc1ccc(C(=O)O)cc1	-14	64*	-78	14	-7
Cc1cc(=O)oc2cc(OCC(=O)N/N=C/c3ccccc3O)ccc12	5	13	9	8	·
CCCCOc1ccc(/C=C/C2=CC(C)(C)NC(=S)N2)cc1OCC	70*	-27	29	-4	·
Cc1ccc(C(=O)OC(C(=O)O)C(OC(=O)c2ccc(C)cc2)C(=O)O)cc1 (centres undefined)	·	·	2	·	·
C=CCOc1cccc(/C=C2\C(=O)N(Cc3ccc(C)cc3)C(C)=C2C(=O)OC)c1	9	-7	-24	-7	85*
O=C(CS(=O)(=O)c1ccccc1)Nc1ccc(N2CCOCC2)cc1	-18	18	6	-4	3
COc1ccc(S(=O)(=O)NCC2CCCO2)cc1NC(=O)c1ccccc1F (centres undefined)	-6	17	14	-2	7
COc1ccc2cc(C(=O)/C=C/c3cc(OC)c(O)c(OC)c3)ccc2c1	-45	-71	0	69*	55
CCN(c1cccc(C)c1)S(=O)(=O)c1ccc(-n2cccn2)cc1	10	12	13	-2	-9
Cc1cc(C)cc(OCC(=O)N/N=C/c2ccc([N+](=O)[O-])o2)c1	60*	-32	12	-6	5
C/C(CC(=O)Nc1ccccn1)=N\NC(=O)c1ccccc1O	-8	71*	40	1	·
Cc1ccc(/C=N/NC(=O)NC2CCCCC2)o1	-13	-66	-3	-1	-3
O=C(Nc1nc2ccccc2[nH]1)c1cccc(Cl)c1	7	-151	-171	64*	15
Cc1ccc(OCC(=O)NNC(=S)NC(=O)C2CCCCC2)c(C)c1	10	-1	29	90*	8
COc1ccc(-c2c(C#N)c(SCC(=O)c3cc4ccccc4oc3=O)nc(C)c2C(=O)Nc2ccccc2)cc1	-5	2	-3	26	105*
CC1C/C(=N/Nc2nc3ccccc3[nH]2)CC(C)(C)C1 (centres undefined)	19	-58	0	60*	-8
C=CCn1cc(/C=N/Nc2nc3ccccc3[nH]2)c2ccccc21	15	-195	37	38	92*
O=C(COc1ccccc1[N+](=O)[O-])N(Cc1cccc(Br)c1)C1CCS(=O)(=O)C1 (centres undefined)	23	17	-11	-3	8
OC(CNCc1ccccc1)COc1ccccc1 (centres undefined)	-10	-1	9	2	5
Cc1ccccc1-c1nc2c3ccccc3nc(=S)n2[nH]1	20	2	·	94*	-5
Cc1ccc(C(=O)CSc2nsc(C)c2C#N)cc1	-7	-149	-64	0	9
